High-throughput results as filed in PubChem BioAssay.
A selection: hits, their analogues and other compounds. The true share with any hit is near 2.6%.
T cruzi repl = T. cruzi replication inhibition | hit rate 1.4% among 300,000 | T. cruzi beta-gal in NIH3T3, luminescence, 90 h | inhibition, % (concentration not given with the values) | AID 1885;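 active means mean inhibition across valid replicates above about 55%, limit read from the data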;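 further: signal also drops with host cell toxicity which is not excluded here; higher percent means less beta-gal luminescence so fewer parasites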
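Assay system: NIH/3T3 fibroblasts plus reporter T. cruzi. Amount: NIH/3T3 cells, 5,000 per well. Buffer or medium: DMEM, 2% fetal bovine serum. Doses: compound pinned at 50 nL/well, DMSO. Schedule: ≥90 h infection period, 3 h prior cell attachment. Signal: luminescent β-galactosidase signal after 60 min lysis. Read-out: parasite load inhibition, %.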
PolyA inh = blocks polyadenylation in yeast reporter cells | S. cerevisiae SKY197-pL101 polyadenylation reporter, beta-gal luminescence; efflux-impaired pdr1/pdr3 knockout yeast; score 100 = 6 SD above DMSO | AID 1875 | hit rate 0.02% among 300,000 | activity score, % at 12 µM;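 active means lowest replicate activity score at least 50, where 100 means six control SD above control mean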;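 further: yeast exposed to compound for 9 h at 30 °C; higher score means more reporter readthrough which indicates perturbed polyadenylation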
CHT allo act = human CHT allosteric activation; B-score at 10 µM; hit rate 0.49% among 310,000; CHT-expressing cells, membrane potential dye, choline EC20; active compounds read high; LV-AA mutant CHT in HEK293 cells; AID 488977;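 active means initial fluorescence not abnormally high and integrated response B-score, plate-corrected, over 3 SD above library mean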
Target sequence (Q9GZV3 whole entry, looked up): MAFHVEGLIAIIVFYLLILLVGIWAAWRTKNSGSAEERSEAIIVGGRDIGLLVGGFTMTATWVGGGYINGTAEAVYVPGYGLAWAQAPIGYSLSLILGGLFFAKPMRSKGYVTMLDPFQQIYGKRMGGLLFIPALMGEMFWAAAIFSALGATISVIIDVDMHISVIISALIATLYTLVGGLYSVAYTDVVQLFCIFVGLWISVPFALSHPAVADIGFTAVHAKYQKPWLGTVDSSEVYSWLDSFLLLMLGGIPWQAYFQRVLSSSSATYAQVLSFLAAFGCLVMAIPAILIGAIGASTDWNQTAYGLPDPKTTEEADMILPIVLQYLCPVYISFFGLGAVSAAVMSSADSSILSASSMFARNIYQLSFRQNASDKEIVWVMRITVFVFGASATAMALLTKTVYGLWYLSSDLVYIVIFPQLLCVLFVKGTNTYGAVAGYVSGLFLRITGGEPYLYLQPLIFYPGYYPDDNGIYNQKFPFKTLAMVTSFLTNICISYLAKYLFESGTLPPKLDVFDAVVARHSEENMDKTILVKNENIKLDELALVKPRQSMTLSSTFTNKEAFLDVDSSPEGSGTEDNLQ
CHT inh = inhibitors of human choline transporter CHT. Q9GZV3. CHT-expressing cells, membrane potential dye, choline response; active compounds read low. B-score at 10 µM. hit rate 0.86% among 310,000. AID 488975;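 active means B-score over 3 SD under the library average, and starting fluorescence ratio not unusually high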;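 further: choline stimulus applied at its EC90 after an EC20 pre-addition; B-score computed on integrated fluorescence ratio after choline addition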
Numbers stand for hits; - = inactive; . = no result shown; ! = not active in a repeat.

SMILES | T cruzi repl | PolyA inh | CHT allo act | CHT inh
CC(NCc1ccccc1O)c1ccccc1 (stereo not given) | - | - | - | -
Cc1c(/C=N\NC(=O)C2COc3ccc(C(C)(C)C)cc3O2)c2ccccc2n1C (stereo not given) | 66 | - | - | -
CCn1ncc(S(=O)(=O)Nc2cc(Cl)ccc2C)c1C | - | - | - | -
O=C1c2ccccc2C(=O)N1Cc1ccc2c(c1)OCO2 | - | - | - | -
Cc1cccc(N2CCN(c3nc(C)cc(C)c3C#N)CC2C)c1 (stereo not given) | 65 | - | - | -
CCOC(=O)Cc1csc(NC(=O)CSc2nnc(-c3ccc(OC)cc3)n2C)n1 | 70 | - | - | -
Cc1cc2cc(CN3C(=O)c4ccccc4C3=O)ccc2n1C | 83 | - | - | -
O=C(Nc1cc(S(=O)(=O)N2CCCCC2)ccc1Oc1ccccc1)C1=COCCO1 | - | - | - | -
Fc1cccc(C[n+]2csc3ccccc32)c1 | 54.5 | - | - | -
COc1ccc(-n2c(SCC(=O)C(C)(C)C)nc3c(sc(=S)n3-c3ccccc3)c2=O)c(OC)c1 | 60 | - | - | -
O=c1cc(-c2ccccc2Cl)oc2c(NS(=O)(=O)c3cc(Cl)cc(Cl)c3O)ccc(O)c12 | - | - | - | -9.8
CN1CCN(CCCNC(=O)c2ccc(/C=C3\Sc4ccccc4N(Cc4ccccc4F)C3=O)cc2)CC1 | 69 | - | . | .
COc1cccc(/C=C2\SC(=O)N(CC(=O)NC3C=CS(=O)(=O)C3)C2=O)c1 (stereo not given) | - | - | - | -
O=C(Nc1ccc(S(=O)(=O)N2CCCC2)cc1)C1CCN(S(=O)(=O)c2ccc(F)cc2)CC1 | - | - | - | -
COc1ccc(C(=O)Nc2ccccc2N2CCCC2)cc1S(=O)(=O)N1CCOCC1 | - | - | - | -
O=C1[C@H]2[C@@H](c3ccc(Cl)cc3)N3C(=O)N(c4cccc(Br)c4)C(=O)[C@@]3(Cc3ccc(Cl)cc3)[C@H]2C(=O)N1C1CCCCC1 | 65 | - | - | -
CCN(CC)c1nc2c(c(=O)n(C)c(=O)n2C)n1CCCc1ccccc1 | - | - | - | -
O=C(NCc1cccc(C(F)(F)F)c1)c1ccc2c(c1)OCCO2 | - | - | - | -
COc1ccccc1C(=O)NN(C)C1=NS(=O)(=O)c2ccccc21 | - | - | - | -
CCOc1ccc(CN2CCN(Cc3nc4c(s3)CCCC4)CC2CCO)cc1 (stereo not given) | 57 | - | - | -
COc1ccccc1NS(=O)(=O)c1ccc(C)c(NS(=O)(=O)c2cc(C(=O)O)cc(C)c2C)c1 | - | - | - | -
CC1CCN(c2ccc(NC(=O)c3ccc([N+](=O)[O-])o3)cc2)CC1 | 72 | - | - | -
O=c1cc(N2CCCCC2)c(-c2ccccc2)nn1Cc1ccc(F)cc1 | 55 | - | - | -
CCn1cc(C(=O)N[C@@H](CCSC)C(=O)NCCN2CCOCC2)c(=O)c2cc3c(cc21)OCO3 | - | - | - | -
Cc1c(CC(=O)O)c(=O)oc2cc(OCc3ccc(Br)cc3)ccc12 | - | - | - | -
SMILES | T cruzi repl | PolyA inh | CHT allo act | CHT inh
O=C(COc1ccccc1)NC(=S)Nc1ccc2c(c1)Cc1ccccc1-2 | 61 | - | - | -
Cc1ccccc1-c1ccc(CN2CCN(C)C(CCO)C2)cc1 (stereo not given) | 58 | - | - | -
CC(C)n1cnc2c(Nc3ccc(C(=O)O)cc3)nc(Cl)nc21 | - | - | - | -
COc1ccccc1N(Cc1ccccc1)S(=O)(=O)c1cccc(C(=O)Nc2ccc(C)cn2)c1 | 62 | - | - | -
COc1ccc(C(=O)C2CCCN(Cc3c(O)cccc3OC)C2)cc1OC (stereo not given) | - | - | - | -
COc1cc(CN(C)CCc2ccccn2)cc(OC)c1OC | - | - | - | -
Cc1ccc(NC(=O)CSc2nc3ccccc3c(=O)n2CCCC(=O)N2CCCC2)cc1 | - | - | - | -
CCCOC(=O)C[N+](C)(C)CCOC1CC2CCC1(C)C2(C)C (stereo not given) | - | - | - | -
CC1Cc2ccccc2N1C(=O)c1ccc2snnc2c1 (stereo not given) | . | . | - | -
COc1ccc(C2CC(=O)C3=C(C2)Nc2ncnn2C3c2ccccc2C)c(OC)c1 (stereo not given) | 61 | - | - | -
CCOC(=O)c1c(NC(=O)COC(=O)c2ccccc2NC)sc(C(=O)N(C)C)c1C | 59 | - | - | -
CC(COc1cccc2ccccc12)CN1CCN(C)CC1 (stereo not given) | 66 | - | - | -
Cc1nc2ccccc2c(N)c1C(=O)/C=C/c1ccccc1 | - | - | - | -
COc1cccc(N2CCN(C(=O)c3ccc(CS(=O)Cc4ccc(Cl)cc4)o3)CC2)c1 (stereo not given) | - | - | - | -
